Reference: ChEMBL document CHEMBL1914381, “New spirocyclic Δ²-isoxazoline derivatives related to selective agonists of α7 neuronal nicotinic acetylcholine receptors” (Eur J Med Chem, 2011)

What was measured:
[1] = biological target: Neuronal acetylcholine receptor; alpha4/beta2 (Rattus norvegicus, UniProt P09483+P12390); assay: Displacement of [3H]epibatidine from alpha4beta2 nAChR in rat cortical membranes by beta counting relative to acetylcholine; type: cell membranes, Membrane
Outline: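 Rat cortex membranes pre-incubated with […] to block α7 sites. Then 30 min r.t. with test compound (10 pM–10 mM), then overnight at 4 °C with 0.075 nM [3H]epibatidine. Nonspecific binding with 100 nM unlabelled epibatidine. Filtered on PEI-soaked GF/C filters and washed; beta counting. Ki fitted from three competition experiments by non-linear least squares; >100 mM when no inhibition up to 100 mM.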

[2] = biological target: Neuronal acetylcholine receptor subunit alpha-7 (Rattus norvegicus, UniProt Q05941); assay: Displacement of [125I]-alpha-bungarotoxin from alpha7 nAChR in rat cortical membranes by gamma counting; type: cell membranes, Membrane
Neuronal acetylcholine receptor subunit alpha-7 (Rattus norvegicus, UniProt Q05941), sequence (Q05941 whole entry): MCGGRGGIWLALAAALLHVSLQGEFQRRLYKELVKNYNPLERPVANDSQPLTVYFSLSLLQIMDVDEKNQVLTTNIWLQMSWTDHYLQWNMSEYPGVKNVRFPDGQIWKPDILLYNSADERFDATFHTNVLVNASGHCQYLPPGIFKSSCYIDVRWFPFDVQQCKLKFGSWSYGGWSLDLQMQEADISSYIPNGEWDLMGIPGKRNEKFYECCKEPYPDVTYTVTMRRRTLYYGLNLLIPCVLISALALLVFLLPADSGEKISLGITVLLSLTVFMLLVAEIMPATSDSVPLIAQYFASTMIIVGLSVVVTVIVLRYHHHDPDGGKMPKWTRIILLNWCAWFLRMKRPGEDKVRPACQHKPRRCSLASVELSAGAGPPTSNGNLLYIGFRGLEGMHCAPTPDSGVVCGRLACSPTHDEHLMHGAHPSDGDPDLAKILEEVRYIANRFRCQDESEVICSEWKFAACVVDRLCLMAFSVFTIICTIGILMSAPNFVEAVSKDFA
Outline: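 Rat cortex membranes (two rats per experiment, homogenized and centrifuged twice at 60,000g) in Tris-HCl buffer pH 7 with protease inhibitors. Pre-incubated 30 min r.t. with test compound (10 pM–10 mM), then overnight at r.t. with 1 nM [125I]α-bungarotoxin. Nonspecific binding with […]. Filtered on polyethylenimine-soaked GF/C filters; gamma counting. Ki fitted from three competition experiments by non-linear least squares; >100 mM when no inhibition up to 100 mM.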

[3] = biological target: Neuronal acetylcholine receptor; alpha3/beta4 (Homo sapiens, UniProt P30926+P32297); assay: Displacement of [3H]epibatidine from alpha3beta4 nAChR expressed in human HEK293 cells by beta liquid scintillation counting; type: cell-based
Neuronal acetylcholine receptor; alpha3/beta4, sequence (P30926 whole entry): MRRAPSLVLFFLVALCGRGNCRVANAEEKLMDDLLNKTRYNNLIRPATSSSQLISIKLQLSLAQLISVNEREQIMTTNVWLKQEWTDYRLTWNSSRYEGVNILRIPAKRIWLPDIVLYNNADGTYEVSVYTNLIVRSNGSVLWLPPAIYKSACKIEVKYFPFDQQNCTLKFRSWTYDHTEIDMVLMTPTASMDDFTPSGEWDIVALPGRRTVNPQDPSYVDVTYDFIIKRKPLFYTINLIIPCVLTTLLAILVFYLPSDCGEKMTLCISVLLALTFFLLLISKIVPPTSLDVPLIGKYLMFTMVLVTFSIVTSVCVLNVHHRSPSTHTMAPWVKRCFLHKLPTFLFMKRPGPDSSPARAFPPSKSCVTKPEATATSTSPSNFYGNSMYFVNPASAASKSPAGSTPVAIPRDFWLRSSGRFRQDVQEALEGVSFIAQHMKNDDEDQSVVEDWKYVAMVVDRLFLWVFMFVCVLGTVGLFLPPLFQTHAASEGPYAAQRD
Neuronal acetylcholine receptor; alpha3/beta4, sequence (P32297 whole entry): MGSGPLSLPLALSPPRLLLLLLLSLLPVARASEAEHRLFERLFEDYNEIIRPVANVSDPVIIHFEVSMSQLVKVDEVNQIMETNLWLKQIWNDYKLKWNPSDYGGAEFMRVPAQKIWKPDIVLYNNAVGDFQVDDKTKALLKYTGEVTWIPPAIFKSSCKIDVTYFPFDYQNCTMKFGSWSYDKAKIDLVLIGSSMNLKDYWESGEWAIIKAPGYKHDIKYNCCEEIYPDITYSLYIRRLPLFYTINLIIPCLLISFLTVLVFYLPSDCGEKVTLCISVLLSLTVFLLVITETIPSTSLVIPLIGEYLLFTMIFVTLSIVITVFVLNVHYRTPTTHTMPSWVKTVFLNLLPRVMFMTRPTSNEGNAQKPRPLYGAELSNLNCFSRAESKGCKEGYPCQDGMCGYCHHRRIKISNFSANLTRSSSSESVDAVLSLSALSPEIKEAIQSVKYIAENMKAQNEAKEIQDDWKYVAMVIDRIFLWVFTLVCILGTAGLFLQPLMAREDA
Outline: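 HEK 293 cells transiently transfected with α3 and β4 cDNAs by JetPEI and harvested after 48 h. Compound pre-incubated 5 min, then overnight at 4 °C with 0.25 nM [3H]epibatidine in Tris-HCl pH 7 buffer with 2 mg/ml BSA. Nonspecific binding with 100 nM cold epibatidine. Cells washed seven times with ice-cold PBS; liquid scintillation counting.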

[4] = biological target: Neuronal acetylcholine receptor subunit alpha-7 (Homo sapiens, UniProt P36544); assay: Agonist activity at human alpha7 nAChR expressed in rat GH4C1 cells assessed as maximal electric current amplitude at 1 mM by whole-cell patch clamp electrophysiology assay relative to acetylcholine; type: functional, cell-based, GH4-C1; conditions: for Activity: GH4-C1
Neuronal acetylcholine receptor subunit alpha-7 (Homo sapiens, UniProt P36544), sequence (P36544 whole entry, the tested form may be a part): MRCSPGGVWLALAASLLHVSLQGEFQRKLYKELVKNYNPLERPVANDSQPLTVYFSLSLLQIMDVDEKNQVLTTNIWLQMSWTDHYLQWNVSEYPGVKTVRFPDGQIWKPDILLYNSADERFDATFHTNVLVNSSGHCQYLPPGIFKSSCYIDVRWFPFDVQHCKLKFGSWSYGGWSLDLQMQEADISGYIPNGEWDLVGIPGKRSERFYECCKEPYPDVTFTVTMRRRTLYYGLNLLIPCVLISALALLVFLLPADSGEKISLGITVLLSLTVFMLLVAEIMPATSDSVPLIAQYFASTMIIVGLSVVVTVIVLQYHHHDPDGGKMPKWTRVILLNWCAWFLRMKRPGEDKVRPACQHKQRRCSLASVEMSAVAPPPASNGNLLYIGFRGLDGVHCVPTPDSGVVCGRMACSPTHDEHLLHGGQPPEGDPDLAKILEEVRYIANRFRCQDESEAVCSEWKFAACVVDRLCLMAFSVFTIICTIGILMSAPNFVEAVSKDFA
Outline: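 GH4C1 cells stably transfected with human α7 subunit; whole-cell patch clamp, holding potential −70 mV, fast gravity-driven perfusion exchanger. Compound applied at 1 mM; current amplitude normalized to that from ACh 1 mM on the same cell. n = 8–12 cells.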

Neuronal acetylcholine receptor; alpha4/beta2, sequence (P09483 whole entry): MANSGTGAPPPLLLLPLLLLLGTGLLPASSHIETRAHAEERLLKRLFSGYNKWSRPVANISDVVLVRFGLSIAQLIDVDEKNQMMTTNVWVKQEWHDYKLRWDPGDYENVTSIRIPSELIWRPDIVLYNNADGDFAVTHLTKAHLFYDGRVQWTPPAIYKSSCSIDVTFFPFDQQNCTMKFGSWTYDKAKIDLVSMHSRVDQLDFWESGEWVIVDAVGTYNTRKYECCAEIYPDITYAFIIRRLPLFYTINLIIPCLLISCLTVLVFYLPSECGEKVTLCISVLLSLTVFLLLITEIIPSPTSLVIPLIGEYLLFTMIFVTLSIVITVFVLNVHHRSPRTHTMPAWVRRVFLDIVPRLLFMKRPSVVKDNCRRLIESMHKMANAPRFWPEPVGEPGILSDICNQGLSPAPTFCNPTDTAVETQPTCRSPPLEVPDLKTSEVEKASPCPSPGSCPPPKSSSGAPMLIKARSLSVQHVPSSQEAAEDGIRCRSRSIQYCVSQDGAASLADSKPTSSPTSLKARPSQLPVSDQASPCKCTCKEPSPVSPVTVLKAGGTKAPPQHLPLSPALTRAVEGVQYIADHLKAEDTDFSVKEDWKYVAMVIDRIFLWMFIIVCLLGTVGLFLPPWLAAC
Neuronal acetylcholine receptor; alpha4/beta2, sequence (P12390 whole entry): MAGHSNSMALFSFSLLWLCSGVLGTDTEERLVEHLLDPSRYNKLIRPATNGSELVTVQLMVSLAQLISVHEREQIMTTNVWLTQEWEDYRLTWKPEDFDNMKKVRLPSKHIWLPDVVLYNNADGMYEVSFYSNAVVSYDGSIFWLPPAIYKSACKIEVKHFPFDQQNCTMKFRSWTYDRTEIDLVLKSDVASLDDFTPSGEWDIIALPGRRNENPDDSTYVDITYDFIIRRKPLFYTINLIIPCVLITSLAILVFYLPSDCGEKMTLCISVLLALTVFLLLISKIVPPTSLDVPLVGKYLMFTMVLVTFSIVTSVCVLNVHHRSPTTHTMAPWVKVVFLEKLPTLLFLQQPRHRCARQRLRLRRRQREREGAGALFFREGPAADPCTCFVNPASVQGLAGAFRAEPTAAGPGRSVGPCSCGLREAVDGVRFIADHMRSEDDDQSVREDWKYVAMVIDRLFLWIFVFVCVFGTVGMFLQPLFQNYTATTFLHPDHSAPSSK

| SMILES | Ki [1] | Ki [2] | Ki [3] | EC50 [4] | Activity [4] |
| --- | --- | --- | --- | --- | --- |
| BrC1=NOC2(C1)CN1CCC2CC1 (racemic) | 0.64 µM | 0.0135 µM |  |  |  |
| COC1=NOC2(C1)CN1CCC2CC1 (racemic) | 7.9 µM | 0.0142 µM |  |  |  |
| c1ccc(C2=NOC3(C2)CN2CCC3CC2)cc1 (racemic) | 22 µM | 0.025 µM |  |  |  |
| C[N+]12CCC(CC1)C1(CC(Br)=NO1)C2 (racemic) | 32.5 µM | 0.109 µM |  |  |  |
| COC1=NOC2(C1)C[N+]1(C)CCC2CC1 (racemic) | 175 µM | 0.0914 µM |  |  |  |
| BrC1=NOC2(C1)CN1CCC2C1 (racemic) | 5 µM | 0.23 µM | 13 µM | 84.1 µM | 76% |
| COC1=NOC2(C1)CN1CCC2C1 (racemic) | 16 µM | 0.42 µM | 46 µM |  |  |
| c1ccc(C2=NOC3(C2)CN2CCC3C2)cc1 (racemic) | 53 µM | 3.6 µM | 16 µM |  |  |
| C[N+]12CCC(C1)C1(CC(Br)=NO1)C2 (racemic) | 22 µM | 6.2 µM |  |  |  |
| COC1=NOC2(C1)C[N+]1(C)CCC2C1 (racemic) | 20 µM | 2.9 µM |  |  |  |
| C[N+]12CCC(C1)C1(CC(c3ccccc3)=NO1)C2 (racemic) | 38 µM | 5.1 µM |  |  |  |
| CN1CCCC2(CC(Br)=NO2)C1 (racemic) | 44 µM | 6.6 µM |  |  |  |
| COC1=NOC2(CCCN(C)C2)C1 (racemic) | > 100 µM | 5.5 µM | 91 µM |  | 7% |
| CN1CCCC2(CC(c3ccccc3)=NO2)C1 (racemic) | > 100 µM | 30 µM |  |  |  |
| C[N+]1(C)CCCC2(CC(Br)=NO2)C1 (racemic) | 50 µM | 3.7 µM |  |  |  |
| COC1=NOC2(CCC[N+](C)(C)C2)C1 (racemic) | 94 µM | 13 µM |  |  |  |
| C[N+]1(C)CCCC2(CC(c3ccccc3)=NO2)C1 (racemic) | > 100 µM | 0.7 µM | 6.6 µM |  | 26% |
| BrC1=NOC2(CCCNC2)C1 (racemic) | 58 µM | 4.3 µM |  |  |  |
| COC1=NOC2(CCCNC2)C1 (racemic) | > 100 µM | 3.7 µM | 75 µM |  |  |
| c1ccc(C2=NOC3(CCCNC3)C2)cc1 (racemic) | > 100 µM | 4.5 µM | 43 µM |  |  |
